# Laboratory results: ChEMBL document CHEMBL1152342, “Thiazomycins, thiazolyl peptide antibiotics from Amycolatopsis fastidiosa” (2009)
# Key:
# Assay type in all cases: functional
# Staphylococcus aureus [1] = assay: Antibacterial activity against macrolide, imipenem, methicillin-resistant Staphylococcus aureus MB5393 after 20 hrs by twofold serial broth dilution method; details: MB5393, 20 h
# Outline: (§1)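 MICs by NCCLS (now CLSI) twofold serial broth dilution. Cation-adjusted Mueller Hinton broth was the standard medium, with CAMHB + 2.5% lysed horse blood used for certain strains. Cultures were incubated at 37 °C for 20 h before reading.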
# Staphylococcus aureus [2] = assay: Antibacterial activity against methicillin-sensitive Staphylococcus aureus MB2865 after 20 hrs by twofold serial broth dilution method; details: MB2865, 20 h; outline: as §1
# Staphylococcus aureus [3] = assay: Antibacterial activity against methicillin-sensitive Staphylococcus aureus MB2865 after 20 hrs by twofold serial broth dilution method in presence of 50% human serum; details: MB2865, 20 h; outline: as §1
# Staphylococcus aureus [4] = assay: Antibacterial activity against macrolide-sensitive, Linezolid, methicillin-resistant Staphylococcus aureus CL5814 after 20 hrs by twofold serial broth dilution method; details: CL5814, 20 h; outline: as §1
# Staphylococcus aureus [5] = assay: Antibacterial activity against macrolide, methicillin-resistant Staphylococcus aureus CL5705 after 20 hrs by twofold serial broth dilution method; details: CL5705, 20 h; outline: as §1
# Staphylococcus aureus [6] = assay: Antibacterial activity against vancomycin-intermediate, macrolide, methicillin-resistant Staphylococcus aureus CL5706 after 20 hrs by twofold serial broth dilution method; details: CL5706, 20 h; outline: as §1
# [7] = system: Staphylococcus haemolyticus; assay: Antibacterial activity against ampicillin-sensitive Staphylococcus haemolyticus CL8544 after 20 hrs by twofold serial broth dilution method; details: CL8544, 20 h; outline: as §1
# [8] = system: Staphylococcus epidermidis; assay: Antibacterial activity against Staphylococcus epidermidis CL8040 after 20 hrs by twofold serial broth dilution method; details: CL8040, 20 h; outline: as §1
# Enterococcus faecalis [9] = assay: Antibacterial activity against vancomycin-sensitive Enterococcus faecalis CL8516 after 20 hrs by twofold serial broth dilution method; details: CL8516, 20 h; outline: as §1
# Enterococcus faecalis [10] = assay: Antibacterial activity against vancomycin, macrolide-resistant, linezolid-sensitive Enterococcus faecalis CL5246 after 20 hrs by twofold serial broth dilution method; details: CL5246, 20 h; outline: as §1
# Enterococcus faecium [11] = assay: Antibacterial activity against vancomycin, linezolid-resistant Enterococcus faecium CL5791 after 20 hrs by twofold serial broth dilution method; details: CL5791, 20 h; outline: as §1
# Enterococcus faecium [12] = assay: Antibacterial activity against vancomycin, linezolid-resistant Enterococcus faecium CL5791 after 20 hrs by twofold serial broth dilution method in presence of 50% human serum; details: CL5791, 20 h; outline: as §1
# Streptococcus pneumoniae [13] = assay: Antibacterial activity against penicillin-sensitive Streptococcus pneumoniae CL8002 after 20 hrs by twofold serial broth dilution method; details: CL8002, 20 h; outline: as §1
# Streptococcus pneumoniae [14] = assay: Antibacterial activity against penicillin-resistant Streptococcus pneumoniae CL5771 after 20 hrs by twofold serial broth dilution method; details: CL5771, 20 h; outline: as §1
# Streptococcus pyogenes = assay: Antibacterial activity against Streptococcus pyogenes CL10440 after 20 hrs by twofold serial broth dilution method; details: CL10440, 20 h; outline: as §1
# Candida albicans = assay: Antifungal activity against Candida albicans MY1055 after 20 hrs by twofold serial broth dilution method; details: MY1055, 20 h
smiles,measurement,setting,value
C=C(NC(=O)c1csc(-c2nc3c(cc2O)-c2nc(cs2)C(=O)N[C@@H]([C@@H](C)O)C(=O)N/C(=C(\C)OC)c2nc(cs2)C(=O)N[C@@H]2c4nc(cs4)C(=O)N[C@@H](COC(=O)c4c5c6c(cccc6n4O)COC(=O)[C@@H](O[C@H]4C[C@]6(C)OCN(C)[C@@H]6[C@H](C)O4)[C@H]2OC5)c2nc-3cs2)n1)C(N)=O [THIAZOMYCIN],MIC,Staphylococcus aureus [1],0.003 µg/mL
same,MIC,Staphylococcus aureus [2],0.006 µg/mL
same,MIC,Staphylococcus aureus [3],0.05 µg/mL
same,MIC,Staphylococcus aureus [4],0.01 µg/mL
same,MIC,Staphylococcus aureus [5],0.01 µg/mL
same,MIC,Staphylococcus aureus [6],0.01 µg/mL
same,MIC,[7],0.02 µg/mL
same,MIC,[8],0.03 µg/mL
same,MIC,Enterococcus faecalis [9],0.02 µg/mL
same,MIC,Enterococcus faecalis [10],0.01 µg/mL
same,MIC,Enterococcus faecium [11],0.002 µg/mL
same,MIC,Enterococcus faecium [12],0.01 µg/mL
same,MIC,Streptococcus pneumoniae [13],0.003 µg/mL
same,MIC,Streptococcus pneumoniae [14],3 ng/mL
same,MIC,Streptococcus pyogenes,2 ng/mL
same,MIC,Candida albicans,> 32 µg/mL
C=C(NC(=O)c1csc(-c2nc3c(cc2O)-c2nc(cs2)C(=O)N[C@@H]([C@@H](C)O)C(=O)N/C(=C(\C)OC)c2nc(cs2)C(=O)N[C@@H]([C@H](O)[C@H](O)C(=O)O)c2nc(cs2)C(=O)N[C@@H](CO)c2nc-3cs2)n1)C(N)=O [THIAZOMYCIN E2],MIC,Staphylococcus aureus [2],> 200 µg/mL
same,MIC,Enterococcus faecalis [9],> 200 µg/mL
same,MIC,Streptococcus pneumoniae [13],> 200 µg/mL
CO/C(C)=C1/NC(=O)[C@H]([C@@H](C)O)NC(=O)c2csc(n2)-c2cc(O)c(-c3nc(C(N)=O)cs3)nc2-c2csc(n2)[C@@H]2COC(=O)c3[nH]c4cccc5c4c3CO[C@H]([C@H](O[C@H]3C[C@](C)(O)[C@H](N(C)C)[C@H](C)O3)C(=O)OC5)[C@H](NC(=O)c3csc1n3)c1nc(cs1)C(=O)N2 [THIAZOMYCIN C],MIC,Staphylococcus aureus [1],0.05 µg/mL
same,MIC,Staphylococcus aureus [2],0.05 µg/mL
same,MIC,Staphylococcus aureus [3],0.1 µg/mL
same,MIC,Staphylococcus aureus [4],0.03 µg/mL
same,MIC,Staphylococcus aureus [5],0.1 µg/mL
same,MIC,Staphylococcus aureus [6],0.1 µg/mL
same,MIC,[7],0.1 µg/mL
same,MIC,[8],0.1 µg/mL
same,MIC,Enterococcus faecalis [9],> 0.1 µg/mL
same,MIC,Enterococcus faecalis [10],0.1 µg/mL
same,MIC,Enterococcus faecium [11],0.1 µg/mL
same,MIC,Enterococcus faecium [12],0.1 µg/mL
same,MIC,Streptococcus pneumoniae [13],0.01 µg/mL
same,MIC,Streptococcus pneumoniae [14],6 ng/mL
same,MIC,Streptococcus pyogenes,6 ng/mL
same,MIC,Candida albicans,> 32 µg/mL
C=C(NC(=O)c1csc(-c2nc3c(cc2O)-c2nc(cs2)C(=O)N[C@@H]([C@@H](C)O)C(=O)N/C(=C(\C)OC)c2nc(cs2)C(=O)N[C@@H]([C@H](O)[C@H](O[C@H]2C[C@](C)(O)[C@H](N(C)C)[C@H](C)O2)C(=O)O)c2nc(cs2)C(=O)N[C@@H](CO)c2nc-3cs2)n1)C(N)=O [THIAZOMYCIN E1],MIC,Staphylococcus aureus [2],100 µg/mL
same,MIC,Enterococcus faecalis [9],> 200 µg/mL
same,MIC,Streptococcus pneumoniae [13],200 µg/mL
C=C(NC(=O)c1csc(-c2nc3c(cc2O)-c2nc(cs2)C(=O)N[C@@H]([C@@H](C)O)C(=O)N/C(=C(\C)OC)c2nc(cs2)C(=O)N[C@@H]2c4nc(cs4)C(=O)N[C@@H](COC(=O)c4[nH]c5cccc6c5c4CO[C@@H]2[C@H](OC)C(=O)OC6)c2nc-3cs2)n1)C(N)=O [THIAZOMYCIN B],MIC,Staphylococcus aureus [1],0.02 µg/mL
same,MIC,Staphylococcus aureus [2],0.02 µg/mL
same,MIC,Staphylococcus aureus [3],0.25 µg/mL
same,MIC,Staphylococcus aureus [4],0.02 µg/mL
same,MIC,Staphylococcus aureus [5],0.03 µg/mL
same,MIC,Staphylococcus aureus [6],0.03 µg/mL
same,MIC,[7],0.03 µg/mL
same,MIC,[8],0.03 µg/mL
same,MIC,Enterococcus faecalis [9],0.1 µg/mL
same,MIC,Enterococcus faecalis [10],0.06 µg/mL
same,MIC,Enterococcus faecium [11],0.004 µg/mL
same,MIC,Enterococcus faecium [12],0.1 µg/mL
same,MIC,Streptococcus pneumoniae [13],0.008 µg/mL
same,MIC,Streptococcus pneumoniae [14],4 ng/mL
same,MIC,Streptococcus pyogenes,4 ng/mL
same,MIC,Candida albicans,> 32 µg/mL
CO/C(C)=C1/NC(=O)[C@H]([C@@H](C)O)NC(=O)c2csc(n2)-c2cc(O)c(-c3nc(C(N)=O)cs3)nc2-c2csc(n2)[C@H](CO)NC(=O)c2csc(n2)[C@H]([C@H](O)[C@H](O)C(=O)O)NC(=O)c2csc1n2 [THIAZOMYCIN E3],MIC,Staphylococcus aureus [2],> 200 µg/mL
same,MIC,Enterococcus faecalis [9],200 µg/mL
same,MIC,Streptococcus pneumoniae [13],200 µg/mL
CC(=O)NC[C@H]1CN(c2ccc(N3CCOCC3)c(F)c2)C(=O)O1 [LINEZOLID],MIC,Staphylococcus aureus [4],> 32 µg/mL
same,MIC,[7],2 µg/mL
same,MIC,[8],1 µg/mL
same,MIC,Enterococcus faecium [11],32 µg/mL
same,MIC,Enterococcus faecium [12],> 32 µg/mL
same,MIC,Streptococcus pyogenes,500 ng/mL
same,MIC,Candida albicans,> 32 µg/mL
C=C(NC(=O)c1csc(-c2nc3c(cc2O)-c2nc(cs2)C(=O)N[C@@H]([C@@H](C)O)C(=O)N/C(=C(\C)OC)c2nc(cs2)C(=O)N[C@@H]2c4nc(cs4)C(=O)N[C@@H](COC(=O)c4[nH]c5cccc6c5c4CO[C@@H]2[C@H](O[C@H]2C[C@](C)(O)[C@@H](O)[C@H](C)O2)C(=O)OC6)c2nc-3cs2)n1)C(N)=O [THIAZOMYCIN D],MIC,Staphylococcus aureus [1],0.031 µg/mL
same,MIC,Staphylococcus aureus [2],0.03 µg/mL
same,MIC,Staphylococcus aureus [3],1 µg/mL
same,MIC,Staphylococcus aureus [4],0.06 µg/mL
same,MIC,Staphylococcus aureus [5],0.1 µg/mL
same,MIC,Staphylococcus aureus [6],0.1 µg/mL
same,MIC,[7],0.06 µg/mL
same,MIC,[8],0.03 µg/mL
same,MIC,Enterococcus faecalis [9],0.1 µg/mL
same,MIC,Enterococcus faecalis [10],0.1 µg/mL
same,MIC,Enterococcus faecium [11],0.1 µg/mL
same,MIC,Enterococcus faecium [12],1 µg/mL
same,MIC,Streptococcus pneumoniae [13],0.1 µg/mL
same,MIC,Streptococcus pneumoniae [14],30 ng/mL
same,MIC,Streptococcus pyogenes,20 ng/mL
same,MIC,Candida albicans,> 32 µg/mL
CC[C@H]1OC(=O)[C@H](C)[C@@H](O[C@H]2C[C@@](C)(OC)[C@@H](O)[C@H](C)O2)[C@H](C)[C@@H](O[C@@H]2O[C@H](C)C[C@H](N(C)C)[C@H]2O)[C@](C)(O)C[C@@H](C)C(=O)[C@H](C)[C@@H](O)[C@]1(C)O [ERYTHROMYCIN],MIC,Staphylococcus aureus [1],> 32 µg/mL
same,MIC,Staphylococcus aureus [2],0.1 µg/mL
same,MIC,Staphylococcus aureus [3],0.1 µg/mL
same,MIC,Staphylococcus aureus [4],1 µg/mL
same,MIC,Staphylococcus aureus [5],> 32 µg/mL
same,MIC,Staphylococcus aureus [6],> 32 µg/mL
same,MIC,[7],1 µg/mL
same,MIC,[8],0.25 µg/mL
same,MIC,Enterococcus faecalis [9],1 µg/mL
same,MIC,Enterococcus faecalis [10],32 µg/mL
same,MIC,Enterococcus faecium [11],> 32 µg/mL
same,MIC,Enterococcus faecium [12],> 32 µg/mL
same,MIC,Streptococcus pneumoniae [13],2 µg/mL
same,MIC,Streptococcus pneumoniae [14],2000 ng/mL
same,MIC,Streptococcus pyogenes,≤ 30 ng/mL
same,MIC,Candida albicans,> 32 µg/mL
